Measured values of several laboratories.
Protocols differ between the studies behind these lines.
Read-out: metabolic stability

CC(C)(C)C[C@@H]1N[C@@H](C(=O)N[C@H]2C[C@](C)(O)C2)[C@H](c2cccc(Cl)c2F)[C@]12C(=O)Nc1cc(Cl)ccc12 — half-life (mouse; liver microsomes): > 60 min
O=S(=O)(Nc1cccc(-c2nnn[nH]2)c1)c1ccc(Cl)c2nonc12 — half-life (mouse; liver microsomes): 81 min
CN1CCN(Cc2cc(CNC3(c4ccccc4F)CCCC3)ccc2O)CC1 — half-life (mouse; liver microsomes; 4.6 µM; pH 7.5): 12 min
COc1cc(C2Oc3cc([C@H]4Oc5cc(O)cc(O)c5C(=O)[C@@H]4O)ccc3OC2CO)ccc1O (stereo partly drawn) — half-life (mouse; liver microsomes; 1 µM): 82.5 min
O=S(=O)(Nc1cccc(-c2nnn[nH]2)c1)c1cc(C(F)(F)F)ccc1C(F)(F)F — half-life (mouse; liver microsomes): 35 min
O=C1CCN(C(=O)Nc2ccc(F)c(C(F)F)c2)[C@@H]2CCCC[C@H]12 — half-life (mouse; liver microsomes): > 32 min
O=C(OC(C(F)(F)F)C(F)(F)F)N1Cc2ccc(OCCN3CCOCC3)cc2C1 — half-life (mouse; liver microsomes): 7 min
O=C(Nc1ccccc1)C1CCN(c2ncc(-c3ccc4c(c3)OCCCO4)s2)CC1 — half-life (mouse; liver microsomes; 1 µM): < 10 min
CCOC(=O)NS(=O)(=O)c1sc(CC(C)C)cc1-c1ccc2c(c1)CN(C)C(=O)C2 — half-life (mouse; liver microsomes; 1 µM; pH 7.4): 23 min
CO[C@@H](C[C@H]1C(C)=CC[C@@H]2[C@]3(C)C[C@H](O[C@@H]4O[C@@H](C)[C@H](OC(=O)c5cccc(O)c5)[C@@H](O[C@@H]5O[C@H](CO)[C@@H](O)[C@H](O)[C@H]5NC(C)=O)[C@H]4O)[C@@H](O)C(C)(C)[C@H]3CC[C@]21C)[C@H](N)C(=O)O.O=C(O)C(F)(F)F — half-life (mouse; hepatocytes; 1 µM): 296 min
O=C(c1ccc(F)cc1)C1CCN(CCn2c(=O)[nH]c3ccccc3c2=O)CC1 — half-life (mouse; liver microsomes): 14.5 min
CCOC(=O)C1=C(C)N/C(=C/c2cc(C)n(Cc3ccc(C(F)(F)F)cc3)c2C)C1=O — half-life (mouse; liver microsomes; 1 µM): 17 min
Cc1ccc(S(=O)(=O)Nc2cccc(-c3nnn[nH]3)c2)cc1C — half-life (mouse; liver microsomes): 50 min
CNC(=O)[C@H](Cc1c[nH]cn1)NC(=O)CN(CC(=O)O)Cc1ccccc1 — half-life (male mouse; liver microsomes; 1 µM; pH 7.4): > 40 min
O=C(Cc1ccc2ccccc2c1)Nc1cc(C2CCC2)[nH]n1 — half-life (mouse; liver S9): 28.1 min
Fc1ccc([C@@H]2CCNC[C@H]2COc2ccc3c(c2)OCO3)cc1 — half-life (CD-1 mouse; liver microsomes; 1 µM; pH 7.4): 24 min
N=c1c2c(-c3ccccc3)c(-c3ccccc3)n(CCc3ccccc3)c2ncn1[C@H]1CC[C@H](O)CC1 — half-life (male CD-1 mouse; liver microsomes; 1 µM; pH 7.4): > 120 min
O=C(Nc1ccc2sc(-c3ccc(F)c(F)c3)nc2c1)N1CC[C@H](F)C1 — half-life (mouse; liver microsomes; 1.5 µM): ≥ 60 min
O=[N+]([O-])c1ccc(CNc2nc(NCc3cccc(C(F)(F)F)c3)nc3[nH]cnc23)cc1 — half-life (mouse; liver microsomes; 1 µM; pH 7.4): 9 min
O=C(Nc1cncc(-c2nc3ccccc3o2)c1)c1ccc(N2CCNCC2)c([N+](=O)[O-])c1 — half-life (CD-1 mouse; liver microsomes; 1 µM; pH 7.4): > 110 min
CC(C)NCC(O)COc1cccc2ccccc12 (stereo not drawn) — half-life (mouse; liver microsomes; 1 µM; pH 7.4): 15.8 min
C/C=C/C[C@H](C)[C@@H](OC)[C@@H](C)[C@H](O)C[C@H]1OC(=O)C=C[C@H]1CC — half-life (mouse; liver microsomes): < 15 min
O=C(O)CN(CCCc1ccccc1)CC(=O)N[C@H](CO)Cc1c[nH]cn1 — half-life (male mouse; liver microsomes; 1 µM; pH 7.4): > 40 min
CC[C@@H]1C=CC(=O)O[C@@H]1C[C@@H](O)[C@H](C)[C@H](OC)[C@@H](C)Cc1ccc(F)cc1 — half-life (mouse; liver microsomes): < 2.3 min
Cc1noc(C)c1-c1ccc2nc(C(=O)NC3CCN(C)CC3)nc(NCc3cccc(Cl)c3)c2c1 — half-life (mouse; liver microsomes): 28 min
Cc1cc(S(=O)(=O)Nc2cccc(-c3nnn[nH]3)c2)ccc1C(F)(F)F — half-life (mouse; liver microsomes): 133 min
COc1ccc(NC(=O)[C@H]2c3ccccc3C(=O)N(CC(C)C)[C@@H]2c2cccs2)cc1Cl (racemic) — half-life (female CD-1 mouse; liver microsomes; 80 nM; pH 7.4): < 30 min
CCOC(=O)NS(=O)(=O)c1sc(CC(C)C)cc1-c1ccc2c(c1)CN(C(C)=O)C2 — half-life (mouse; liver microsomes; 1 µM; pH 7.4): 21 min
C=CC(=O)Nc1cccc(-n2nc3c(=O)[nH]nc(N)c3c2-c2oc3ccc(C)cc3c2C)c1 — half-life (nude mouse; blood; 1 µM; whole blood): 134 min
O=C(Nc1ccc(CN2CCOCC2)c(C(F)(F)F)c1)c1ccc(C#Cc2cccc3cnccc23)cn1 — half-life (mouse; liver microsomes): 13.4 min
C=CC(=O)Nc1ccc(N2CCC[C@@H](Nc3ncc(Cl)c(-c4c[nH]c5ccccc45)n3)C2)cc1 — half-life (mouse; liver microsomes): 7.2 min
N=C(N)NCc1ccc(NC(=O)C23CCC(C(=O)Nc4ccc(C5=CCN(C(=N)N)CC5)cc4)(CC2)CC3)cc1 — half-life (CD-1 mouse; liver microsomes; 1 µM): > 60 min
NC1(c2ccc(-c3nc4ccn5c(=O)[nH]nc5c4cc3-c3ccccc3)cc2)CCC1 — half-life (CD-1 mouse; liver microsomes; 1 µM; pH 7.4): 85.8 min
O=C(N[C@H](Cc1c[nH]c2ccccc12)C(=O)Nc1ccncc1)c1ccc(-c2cccc(F)c2)cc1F — half-life (mouse; liver microsomes): 27 min
CCOC(=O)C1=C(C)N/C(=C/c2cc(C)n(-c3ccc(Br)cc3)c2C)C1=O — half-life (mouse; liver microsomes; 1 µM): 28 min
CCCCOC(=O)NS(=O)(=O)c1sc(CC(C)C)cc1-c1cccc2c1CN(C(C)=O)C2 — half-life (mouse; liver microsomes; 1 µM; pH 7.4): 6.9 min
CCOC(=O)C1=C(C)N/C(=C/c2cc(C)n(-c3ccc(CN4CCOCC4)cc3)c2C)C1=O — half-life (mouse; liver microsomes; 1 µM): 31 min
COc1cc2c(cc(C#N)n2Cc2cn[nH]c2)c(C)c1CN1CCC(Nc2ncnc3sc(CC(F)(F)F)cc23)CC1 — half-life (CD-1 mouse; liver microsomes; 1 µM; pH 7.4): > 30 min
CCNc1nc2c(c(N3CC(=O)Nc4cc(OC)ccc43)n1)CCC2 — half-life (mouse; liver microsomes): 5.7 min
CCS(=O)(=O)Nc1ccc(OCCOCCOCCOCCOc2ccc(NS(=O)(=O)CC)cc2-c2cn(C)c(=O)c3ccccc23)c(-c2cn(C)c(=O)c3ccccc23)c1 — half-life (mouse; liver microsomes): < 2.3 min
Cc1ccc(-c2cnc(N3CCC(C(N)=O)CC3)s2)cc1 — half-life (mouse; liver microsomes; 1 µM): < 10 min
O=S(=O)(Nc1cccc(-c2nnn[nH]2)c1)c1cc(C(F)(F)F)cc(C(F)(F)F)c1 — half-life (mouse; liver microsomes): 535 min
C=CC(=O)Nc1ccc(N2CCC[C@@H](Nc3ncc(Cl)c(-c4c[nH]c5ccccc45)n3)C2)c(F)c1 — half-life (mouse; liver microsomes): 7.6 min
CCOC(=O)C1=C(C)N/C(=C/c2cc(CC)n(-c3ccccc3C(F)(F)F)c2CC)C1=O — half-life (mouse; liver microsomes; 1 µM): 12 min
CCCCOC(=O)NS(=O)(=O)c1sc(CC(C)C)cc1-c1ccc2c(c1)CCN(C(C)=O)C2 — half-life (mouse; liver microsomes; 1 µM; pH 7.4): 2.9 min
Cc1cccc(C(=O)Nc2nc(-c3ccccn3)cs2)c1 — half-life (CD-1 mouse; liver microsomes; 39.6 µM; pH 7.4): 6 min
CCOC(=O)C1=C(C)N/C(=C/c2ccn(-c3ccccc3C(F)(F)F)c2)C1=O — half-life (mouse; liver microsomes; 1 µM): 11 min
O=C(O)C1CCN(c2ncc(-c3ccc4c(c3)OCCCO4)s2)CC1 — half-life (mouse; liver microsomes; 1 µM): > 30 min
CCOC(=O)C1=C(C)N/C(=C/c2ccn(-c3ccc(C(F)(F)F)cc3)c2)C1=O — half-life (mouse; liver microsomes; 1 µM): 12 min
CNC(=O)[C@H](Cc1c[nH]cn1)NC(=O)CN(CCCc1ccccc1)CC(=O)O — half-life (male mouse; liver microsomes; 1 µM; pH 7.4): > 40 min
CCOC(=O)C1=C(C)N/C(=C/c2cc(C)n(-c3ccc(Cl)cc3)c2C)C1=O — half-life (mouse; liver microsomes; 1 µM): 24 min
COc1ccc([C@@H](O)[C@@H](CN2CCCC2)NC(=O)CC2Cc3ccccc3C2)cc1F — half-life (CD-1 mouse; liver microsomes; 1 µM; pH 7.4): 2.7 min
CCOC(=O)C1=C(C)N/C(=C/c2cc(C)n(-c3ccc(N(C)C)cc3)c2C)C1=O — half-life (mouse; liver microsomes; 1 µM): 31 min
O=c1ccc2ccc(O)cc2o1 — half-life (mouse; liver S9; 2 µM; pH 7.4): 4.71 min
